Screening data: PubChem BioAssay, Broad Institute
The entries come from a sample that favours hits as a whole.
A1 apoptosis 2: compounds inhibiting A1, read as caspase activation; 24,000 tested, under 10 active; caspase activation, % (no concentration beside the values); MEF A1-2A-BIM cells, caspase-Glo luminescence, 3 h; percent of clofoctol response, DMSO zero; in the data active = caspase activation above about 5.9%; inconclusive = no clear call, values can overlap the other calls; inactive = below about 2.2%
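Material: mouse embryonic fibroblasts co-expressing A1 and BIM (A1-2A-BIM), primed for A1 dependence / Quantity: 2500 cells/well / Buffer or medium: RPMI-1640 growth medium with 10% FBS / Doses: 50 nL compound per well, pinned / Schedule: 3 h compound exposure at 37 °C / Signal: Caspase-Glo luminescence (DEVD substrate) / Measure: Caspase-3/7 activation, seen as rise in luminescence signal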
INS-1E rescue: rescue of cytokine-induced death in INS-1E beta cells | hit rate 0.1% among 20,000 | protection from cytokine-induced ATP loss, % at 10 µM | INS-1E cytokine-induced death, ATP luminescence, 48 h; normalised: neutral wells 0, positive control 100 | AID 488910;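 active = mean replicate protection from cytokine-induced ATP loss at least 50% and at least 75% of replicates each reaching 50%; inconclusive = meets only one of the two criteria, mean or replicate share; inactive = fails both the mean and replicate share criteria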
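Assay system: INS-1E rat cells / Quantity: 8000 cells per well / Medium: RPMI without phenol red, 5% FBS / Probe or stimulus: three-cytokine cocktail (IFN-γ, TNF-α, IL-1β) / Dosing: one compound concentration, pin transfer / Timing: 48 h co-treatment, 10 min post-lysis read / Technique: CellTiter-Glo luminescence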
T cruzi HTS: intracellular Trypanosoma cruzi inhibition. hit rate 4.9% among 22,000. intracellular Trypanosoma cruzi in host cells, plate reader. activity score (inhibition), % at 5.01 µM; in the data active = activity score above about 55%; inconclusive = no clear call, values can overlap the other calls;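 note: parasites and compound incubated about four days before reading; 0% = median of neutral control wells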
Active calls of the source: *; ? = inconclusive; . = no result given.

SMILES	A1 apoptosis 2	INS-1E rescue	T cruzi HTS
O=C(O)CCCCCC(=O)N/N=C/c1cn(S(=O)(=O)c2ccccc2)c2ccccc12	0	8	9
Cc1nnc(Sc2ccc(/C=N/NC(=O)c3ccccn3)o2)n1C	-1	4	-8
O=C(CCCCCCC(=O)Nc1ccccc1O)N/N=C/c1ccc(N2CCCC2)cc1	-1	7	-2
C[C@H](CO)N1C[C@H](C)[C@H](CN(C)C(=O)NC2CCCCC2)Oc2ncc(C#Cc3cccc(F)c3)cc2C1=O	.	.	63*
Cc1ccc(S(=O)(=O)Nc2ccc3c(c2)CC(=O)N([C@H](C)CO)C[C@H](C)[C@H](CN(C)Cc2ccc4c(c2)OCO4)O3)cc1	2	-13	20
C=C(C)[C@@H]1CC=C(/C=N/NC(=O)CCCCCCC(=O)Nc2ccccc2O)CC1	1	0	-1
C[C@H](CO)N1C[C@H](C)[C@H](CN(C)Cc2ccc(-c3ccccc3)cc2)Oc2c(NC(=O)NC3CCCCC3)cccc2C1=O	0	-61	69*
COc1ccc(S(=O)(=O)Nc2ccc3c(c2)CC(=O)N([C@H](C)CO)C[C@H](C)[C@H](CN(C)Cc2ccc(-c4ccccc4)cc2)O3)cc1	-1	-28	25
COc1ccc(CN(C)C[C@H]2Oc3ccc(NC(=O)Nc4ccc(OC)cc4)cc3CC(=O)N([C@H](C)CO)C[C@@H]2C)cc1	0	.	.
C[C@H]1CN([C@@H](C)CO)C(=O)c2cccc(NS(=O)(=O)c3ccccc3)c2O[C@H]1CN(C)Cc1ccc(C(=O)Nc2ccccc2N)cc1	-1	-10	53
C[C@@H]1CCCCO[C@H](CN(C)Cc2ccc(Cl)c(Cl)c2)[C@@H](C)CN([C@H](C)CO)C(=O)c2cc(NS(=O)(=O)c3ccc(F)cc3)ccc2O1	.	-29	65*
O=C(CCCCC(=O)N/N=C/c1ccc(F)c(Oc2ccccc2)c1)NO	.	49	-1
C[C@@H]1CN([C@H](C)CO)C(=O)Cc2cc(NC(=O)c3ccncc3)ccc2O[C@H]1CN(C)Cc1ccc(C(F)(F)F)cc1	0	5	19
CC1=C(C/C=N/NC(=O)c2ccccc2O)C(C)(C)CCC1	0	1	-24
C[C@H](CO)N1C[C@H](C)[C@H](CN(C)Cc2cccc(C(F)(F)F)c2)Oc2ncc(-c3ccccc3)cc2C1=O	.	.	42
COc1ccc(S(=O)(=O)Nc2ccc3c(c2)C(=O)N([C@@H](C)CO)C[C@@H](C)[C@H](CN(C)C(=O)NC(C)C)OCCCC[C@@H](C)O3)cc1	0	.	.
O=C(NO)c1cccc(C(=O)N/N=C/C2=CCCCC2)c1	-1	-4	-3
Cc1noc(C)c1S(=O)(=O)Nc1cccc2c1O[C@H](CN(C)C(=O)NC(C)C)[C@H](C)CN([C@@H](C)CO)C2=O	.	9	2
C=CCOC(=O)[C@H]1[C@@H]2C(=O)O[C@@H](c3ccccc3)[C@@H](c3ccccc3)N2[C@@H](c2ccc(OCCOC(=O)[C@H]3C[C@H]4C(=O)N[C@@H](CCCCNC(C)=O)C(=O)N4[C@H]3c3cccc(OCCO)c3)cc2)[C@]12C(=O)Nc1ccccc12	1	.	.
C[C@@H]1CN([C@@H](C)CO)C(=O)Cc2cc(NS(=O)(=O)c3ccc(F)cc3)ccc2O[C@H]1CN(C)Cc1ccccc1	0	.	.
O=C1O[C@H](c2ccccc2)[C@H](c2ccccc2)N2[C@H]1[C@@H](C(=O)NC[C@H](O)c1ccccc1)[C@]1(C(=O)Nc3ccc(C#CCCO)cc31)[C@H]2c1ccccc1OCCO	1	.	.
O=C(NO)c1cccc(C(=O)N/N=C/c2ccc(O)c(O)c2O)c1	-1	8	61*
CNC[C@@H]1Oc2ncc(-c3cc4ccccc4o3)cc2C(=O)N([C@H](C)CO)C[C@@H]1C	-1	.	79*
C[C@@H]1CN([C@H](C)CO)C(=O)Cc2cc(NC(=O)Nc3cccc4ccccc34)ccc2O[C@@H]1CN(C)Cc1ccc2c(c1)OCO2	.	-34	71*
O=C(O)CCCCCCC(=O)N=NC=C1C=CN(O)C=C1	1	0	-3
SMILES	A1 apoptosis 2	INS-1E rescue	T cruzi HTS
O=C(CCCCCC(=O)N/N=C/c1cc(O)ccc1[N+](=O)[O-])NO	-1	-5	-5
Cc1noc(C)c1S(=O)(=O)Nc1cccc2c1O[C@H](CN(C)S(=O)(=O)c1ccccc1)[C@H](C)CN([C@H](C)CO)C2=O	.	9	65*
CC(C)(C)OC(=O)Nc1cccc(/C=N/NC(=O)c2ccccc2O)c1	-1	-6	-4
C[C@H]1CN([C@@H](C)CO)C(=O)Cc2cc(NS(=O)(=O)c3ccc(Cl)cc3)ccc2O[C@@H]1CN(C)C(=O)Nc1ccc2c(c1)OCO2	-1	2	5
C[C@H](CO)N1C[C@H](C)[C@H](CN(C)S(=O)(=O)c2ccc(Cl)cc2)Oc2c(NC(=O)c3nc4ccccc4s3)cccc2C1=O	0	-58	71*
C[C@@H]1CN([C@H](C)CO)C(=O)c2cc(NC(=O)Nc3ccc(C(F)(F)F)cc3)ccc2O[C@H]1CN(C)S(=O)(=O)c1ccccc1	-1	-37	70*
COc1ccc(S(=O)(=O)N(C)C[C@@H]2Oc3c(NC(=O)Nc4cccc5ccccc45)cccc3C(=O)N([C@H](C)CO)C[C@@H]2C)cc1	0	11	-5
O=C1O[C@@H](c2ccccc2)[C@@H](c2ccccc2)N2[C@@H](c3ccc(O)cc3)[C@]3(C(=O)Nc4ccc(C#CCCO)cc43)[C@@H](C(=O)O)[C@H]12	-1	.	.
C[C@H](CO)N1C[C@H](C)[C@H](CN(C)Cc2ccc(Cl)c(Cl)c2)Oc2c(NC(=O)c3cnccn3)cccc2C1=O	.	-23	43
Cc1ccc(S(=O)(=O)Nc2ccc3c(c2)C(=O)N([C@@H](C)CO)C[C@@H](C)[C@@H](CN(C)C(=O)Nc2ccc(C(F)(F)F)cc2)O3)cc1	1	-25	68*
C[C@H](CO)N1C[C@H](C)[C@H](CN(C)Cc2ccc3c(c2)OCO3)Oc2c(NC(=O)Nc3ccc(F)cc3)cccc2C1=O	.	-22	50
Cc1noc(C)c1S(=O)(=O)Nc1ccc2c(c1)CC(=O)N([C@H](C)CO)C[C@@H](C)[C@@H](CN(C)Cc1ccc(C(=O)Nc3ccccc3N)cc1)O2	0	-2	69*
C[C@H](CO)N1C[C@H](C)[C@H](CN(C)CC2CC2)Oc2c(NC(=O)CCCCCC(=O)Nc3ccccc3N)cccc2C1=O	0	9	10
C[C@H](CO)N1C[C@H](C)[C@H](CN(C)Cc2ccc(Cl)c(Cl)c2)Oc2ccc(NC(=O)Nc3ccc(C(F)(F)F)cc3)cc2CC1=O	.	-9	63*
C[C@H](CO)N1C[C@H](C)[C@@H](CN(C)Cc2ccccc2)Oc2ccc(N(C)C)cc2CC1=O	0	.	.
C[C@@H]1CN([C@H](C)CO)C(=O)Cc2cc(NC(=O)Cc3ccccc3)ccc2O[C@@H]1CN(C)Cc1ccc(-c2ccccc2)cc1	1	-62	72*
C[C@@H]1CN([C@@H](C)CO)C(=O)c2cc(NS(=O)(=O)c3cccs3)ccc2O[C@@H]1CN(C)Cc1ccc(C(=O)Nc2ccccc2N)cc1	.	38	48
O=C(N/N=C/c1cccnc1)c1ccccc1O	-4	.	.
